# The list is not random: actives were taken first. Their share in the collection is about 2.3%.
# TRPC4 block: blocks the mouse TRPC4 cation channel; B-score at 10 µM; Q9QUQ5; HEK293 TRPC4beta/mu-opioid, DAMGO-evoked Fluo4 calcium flux; active compounds read low; AID 2247; hit rate 0.39% among 300,000;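 active = B-score over 3 SD under the library average, no early fluorescence shift, positive overall ratio signal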
# Target sequence (Q9QUQ5 whole entry, looked up): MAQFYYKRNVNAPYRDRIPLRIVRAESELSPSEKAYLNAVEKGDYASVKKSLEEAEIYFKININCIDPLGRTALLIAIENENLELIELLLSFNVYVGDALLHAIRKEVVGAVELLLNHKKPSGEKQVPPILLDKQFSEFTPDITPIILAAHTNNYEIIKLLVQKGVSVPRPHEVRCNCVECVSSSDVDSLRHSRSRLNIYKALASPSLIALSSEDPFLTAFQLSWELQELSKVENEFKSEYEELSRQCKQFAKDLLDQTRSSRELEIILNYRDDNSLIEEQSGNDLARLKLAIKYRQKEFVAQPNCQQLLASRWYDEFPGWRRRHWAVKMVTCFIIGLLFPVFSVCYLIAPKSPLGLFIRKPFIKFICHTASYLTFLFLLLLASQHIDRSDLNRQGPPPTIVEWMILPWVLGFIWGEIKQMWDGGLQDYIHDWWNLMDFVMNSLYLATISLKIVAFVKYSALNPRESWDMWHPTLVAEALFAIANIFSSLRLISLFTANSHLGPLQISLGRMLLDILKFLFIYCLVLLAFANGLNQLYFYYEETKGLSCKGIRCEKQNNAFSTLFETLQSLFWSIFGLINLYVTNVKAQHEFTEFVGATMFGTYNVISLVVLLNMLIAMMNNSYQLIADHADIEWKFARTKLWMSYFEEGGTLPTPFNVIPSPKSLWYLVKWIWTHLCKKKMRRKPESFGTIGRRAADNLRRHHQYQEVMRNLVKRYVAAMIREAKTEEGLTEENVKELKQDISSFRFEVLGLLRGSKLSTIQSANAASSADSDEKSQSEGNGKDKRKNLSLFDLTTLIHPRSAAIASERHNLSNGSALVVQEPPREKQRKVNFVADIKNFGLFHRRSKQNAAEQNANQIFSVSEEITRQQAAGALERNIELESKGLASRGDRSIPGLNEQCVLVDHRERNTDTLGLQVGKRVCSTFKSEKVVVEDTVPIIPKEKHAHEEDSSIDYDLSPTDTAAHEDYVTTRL
#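 Assay system: HEK293 cells with stable TRPC4beta plus mu-opioid receptor expression. Dosing: single dose. Measured by: Fluo4 Ca2+ flux fluorescence. Also added: DAMGO in two steps, submaximal then maximal. Read-out: B score from integrated Fluo4 fluorescence ratio.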
# TRPC4 agonist: activators of mouse TRPC4 channel; HEK293 TRPC4beta/mu-opioid, Fluo4 calcium fluorescence; active compounds read high; B-score at 10 µM; hit rate 0.49% among 310,000;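 active = B-score above 5 SD of library B-scores, and initial fluorescence ratio not above library mean plus 5 SD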;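 note: positive B-score marks a calcium rise read as TRPC4 activation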
#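 Test system: HEK293 cells stably co-expressing mouse TRPC4beta and mu-opioid receptor | Schedule: Fluo4 dye loading 45 min at room temperature, 110 s recording | Measured by: Kinetic Fluo4 calcium fluorescence, 5 s baseline at 1 Hz | Evaluation: B score of integrated ratio | Controls: Buffer (low) and maximal DAMGO (high)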
# TRPC6 inhibitor: blocks the mouse TRPC6 cation channel; B-score at 10 µM; HEK293-TRPC6, membrane potential dye, ACh-evoked depolarization; active compounds read low; hit rate 1.1% among 310,000; Q61143;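 active = B-score under library mean minus 3 SD, initial fluorescence not abnormally high, positive integrated signal ratio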;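 note: B-score derived from integrated fluorescence ratio over the kinetic read; more negative B-score means stronger inhibition of depolarization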
# TRPC4 PAM: allosterically enhances the mouse TRPC4 cation channel. Q9QUQ5. HEK293 TRPC4beta/mu-opioid, DAMGO EC20, Fluo-4 Ca2+ flux; active compounds read high. B-score at 10 µM. hit rate 0.42% among 310,000. AID 2227;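 active = B-score of calcium response area above 5 SD of library B-scores, with initial fluorescence ratio within 5 SD of library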
# TRPC6 act: mouse TRPC6 channel activation; Q61143; HEK293-TRPC6 membrane potential dye fluorescence; active compounds read high; B-score at 10 µM; hit rate 0.13% among 310,000; AID 2550;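 active = B-score of the integrated fluorescence ratio above library mean plus 3 SD, and starting fluorescence ratio within library mean plus 5 SD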;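 note: higher score means more depolarization so channel activation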
# Hits are given with their value; - = inactive; . = no result given.
SMILES,TRPC4 block,TRPC4 agonist,TRPC6 inhibitor,TRPC4 PAM,TRPC6 act
N#Cc1ccc(-c2nc3ccc(Br)cc3c(=O)n2O)cc1,-,-,-,-,-
CN1CCN(c2ccc(NC(=O)COc3cccc4ccccc34)cc2)CC1,-,177,-,-,-
O=C(Nc1sc2c(c1C(=O)NCCCO)CCCC2)c1ccccc1,-,-,-,-,-
Cc1csc2c(N3CCN(C(=O)Nc4ccc(Cl)c(Cl)c4)CC3)ncnc12,-,91,-,-,-
COc1ccc(CNCc2cc(C)c(OC)cc2C)c(OC)c1,-5,-,-,-,-
CCOc1cc(CNCCCN2CCOCC2)cc(Cl)c1OCC(=O)NC(C)(C)C,-,-,-,-,-
C=CCNC(=S)N1CCN(c2ccccc2Cl)CC1,-,-,-,-,-
CN(CCCNC(=O)c1ccc(/C=N/O)nc1)CCCN(C)Cc1ccccc1,-,-,-,13,-
O=C(Nc1nnc(-c2ccc(F)cc2)o1)c1cccc([N+](=O)[O-])c1,-6,126,-,-,-
Cc1ccc(-c2csc(N(CCCN3CCOCC3)C(=O)c3ccco3)n2)cc1,-,-,-,-,-
O=c1cc(O)c2c(=O)n(C3CCCCC3)c3ccccc3c2o1,-,-,-,-,-
Cc1ccc(-c2csc(N(CCCN(C)C)C(=O)c3ccco3)n2)cc1,-6,-,-,-,-
O=Cc1coc2c(ccc3ccccc32)c1=O,-5,-,-,-,-
COc1cc(CN2CCCC(C(=O)Nc3ccccc3Oc3cccnc3)C2)ccc1F (stereo unspecified),-,-,-,-,-
CCN(CC)c1ccc2c(Cl)c(Br)c(=O)oc2c1,-6,-,-,-,-
CCCCCCc1cc2cc(-c3nnc(-c4cc(OC)c(OC)c(OC)c4)o3)c(=O)oc2cc1O,-,-,-,40,-
NC(=Nc1ccccc1)NC(=O)c1nc(Cl)c(N)nc1N,-,-,-,-,-
Clc1ccc2nc(CN3CCCCC3)cn2c1,-,-,-,-,-
CCOC(=O)c1sc2nc(CSc3ccccc3)nc(NCCN(C)C)c2c1C,-5,-,-,-,-
CN1CCN(c2ccccc2NC(=O)c2ccc(-c3ccc(Cl)c(Cl)c3)o2)CC1,-,-,-,-,-
CSc1cc(-c2ccccc2)n(Cc2c(Cl)cccc2Cl)c(=O)c1C#N,-,-,-,-,-
COCCOC(=O)c1c(N)n(CCCN2CCOCC2)c2nc3ccccc3nc12,-,-,-,-,-
COc1ccc(CN2CC(C(=O)NCCN3CCOCC3)CC2=O)cc1 (stereo unspecified),.,-,-,-,-
COC(=O)c1ccc(C(=S)N2CCCCC2)cc1,-,-,-,-,-
O=C(CCN1CCN(CCO)CC1)Nc1ccc(OCc2ccccc2)cc1,-,-,-,-,-
SMILES,TRPC4 block,TRPC4 agonist,TRPC6 inhibitor,TRPC4 PAM,TRPC6 act
Cc1ncc(C[n+]2csc(CCOC(=O)CC34CC5CC(CC(C5)C3)C4)c2C)c(N)n1,-,-,-,-,-
CC(=O)N1CC=CC1(CC(C)C)C(=O)NCc1cc(F)cc(C(F)(F)F)c1 (stereo unspecified),-,-,-,-,-
Cc1cccc(N(C(=O)c2ccc(CN3CCOCC3)o2)C(C(=O)NC(C)(C)C)c2ccc(F)cc2)c1 (stereo unspecified),-,-,-,-,-
COc1cc(CNCCCN2CCOCC2)cc(Br)c1OCc1ccc(Cl)cc1,-6,-,-,-,-
CC(=O)Nc1ccc(S(=O)(=O)N2CCN(c3cc(C(F)(F)F)ccn3)CC2)cc1,-,-,-,-,-
COc1cc2[nH]c(=S)nc(NCc3ccc(C)cc3)c2cc1OC,-,-,-,-,-
Cc1csc2c(N3CCN(C(=O)c4ccc(C(C)(C)C)cc4)CC3)ncnc12,-,67,-,-,-
COc1cc(C(C)=O)ccc1OCC(O)CN1CCN(c2c(C)cccc2C)CC1 (stereo unspecified),-,48,-,-,-
Cc1n[nH]c(=O)nc1N/N=C/c1ccco1,-,-,-,-,-
COc1ccc(C(=O)Nc2cccc([N+](=O)[O-])c2)cc1Br,-,-,-,-,-
CC1=C(C#N)c2nc(N)c(C#N)c(C)c2/C1=C\c1ccc(C)cc1,-,-,-6.4,-,-
COc1ccc(C(=O)C2CCCN(Cc3ccc(Sc4nncn4C)o3)C2)cc1F (stereo unspecified),-,131,-,-,-
CC(=O)Oc1c(C)cc(O)c2ccccc12,-,-,-,17,-
COCCn1c(C)cc(C(=O)CSc2nncn2-c2ccccc2)c1C,-,-,-,-,-
CCCCN(C)CCNC(=O)c1cc2cc3ccc(OC)cc3nc2o1,-,-,-,12,-
CCOc1ccccc1-c1nc(C(N)=O)c2[nH]c(=O)n(-c3ccccc3)c2n1,-,-,-,-,-
CC(C)(C)CC(C)(C)NCC(O)COc1ccc2c(c1)CCC2 (stereo unspecified),-6,-,-,-,-
CCCOc1ccc(NC(=O)CC2C(=O)N(CC)C(=S)N2CCCN2CCN(Cc3ccccc3)CC2)cc1 (stereo unspecified),-,-,-,10,-
COc1ccc(C2C(C#N)=C(N)N(c3sc4c(c3C#N)CCCC4)C3=C2C(=O)CC(C)(C)C3)cc1OC (stereo unspecified),-,-,-,-,-
O=C(Nc1nnc(C2=COCCO2)o1)c1cccc([N+](=O)[O-])c1,-,-,-,-,-
O=C(CCC1CCCC1)c1c(O)c2ccccc2oc1=O,-,193,-,-,-
O=C1CCCC(=O)N1c1ccc(N2CCN(c3ccc([N+](=O)[O-])cc3)CC2)c([N+](=O)[O-])c1,-,-,-,21,-
CC(=O)NNC(=S)NC(=O)C(c1ccccc1)c1ccccc1,-,-,-,-,-
CCOCCCn1c(=N)c(C(=O)NCc2ccc3c(c2)OCO3)cc2c(=O)n3ccccc3nc21,-,-,-5.87,-,-
OC1(c2cccs2)CN(c2ccc(Br)cc2)C2=[N+]1CCCS2 (stereo unspecified),-,-,-,-,-
SMILES,TRPC4 block,TRPC4 agonist,TRPC6 inhibitor,TRPC4 PAM,TRPC6 act
O=C(O)c1ccc(N/N=C/c2ccc(-c3cccc(Cl)c3)o2)cc1,-6,-,-,-,-
Cc1csc2c(N3CCN(C(=S)Nc4ccc(C(F)(F)F)cc4)CC3)ncnc12,-,145,-,-,-
N#Cc1c(NC(=O)c2ccccc2)sc2c1CCCCC2,-,-,-,-,-
C=CCN1CCN(C(c2cccc(OC)c2OC)c2nnnn2CCC(C)C)CC1 (stereo unspecified),-7,-,-,-,-
O=C1CC(O)(C(F)(F)F)Oc2c1ccc1ccccc21 (stereo unspecified),-,142,-,-,-
COc1cccc(C(c2nnnn2C(C)(C)C)N2CCN(C3CCCCC3)CC2)c1OC (stereo unspecified),-6,-,-,-,-
O=C(COc1ccc(Br)cc1CNC1CCCC1)Nc1ccccc1,-,62,-,-,-
CCOC(=O)C1(CC2CCCCO2)CCN(Cc2cn[nH]c2-c2cccc(F)c2)CC1 (stereo unspecified),-,76,-,-,-
CCn1c(=O)c(C(=O)NNC(=O)c2ccccc2Cl)c(O)c2ccccc21,-,51,-,-,-
